Measurements taken from publication PMC9826232 (Chemmedchem, 2022).

Tests used:
K‐Ras(G12D) = K‐Ras(G12D) (Homo sapiens, UniProt P01116, G12D); assay: Nucleotide exchange assay; assay type: biochemical
Method in brief: (§1)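 SOS1 (final 30.2 nM for G12D, 4.6 nM for wild type) and GTP (1 μM final) follow. Incubated overnight at room temperature, then GDP detection reagent for 1 h. Luminescence read; IC50 from sigmoidal curves.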

K‐Ras wild type protein = K‐Ras wild type protein (Homo sapiens, UniProt P01116); assay: Nucleotide exchange assay; assay type: biochemical
Method in brief: as §1

[1] = Control assay for nucleotide exchange assay; settings: 3 mM compound; percent of control
SNU‐1 (G12D) = assay: CellTiter-Glo cell viability assay, SNU-1; assay type: cell-based; settings: Homo sapiens, SNU1, 72 h, read-out: Cellular activity IC50, SNU‐1 (G12D)
Method in brief: (§2)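 Cells seeded, then held 24 h at 37 °C/5 % CO2 before test compound in DMSO was added at various concentrations. Plates were incubated a further 72 h at 37 °C, 5 % CO2, humidified. Controls were DMSO vehicle and 10 μM staurosporine. CellTiter-Glo reagent was added at equal volume to the medium, then 2 min shaking and 10 min at room temperature before luminescence (ATP) reading. IC50 from dose-response fit; plates accepted only if Z' ≥0.5, from 16 control values each.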

NCI‐H441 (G12 V) = assay: CellTiter-Glo cell viability assay, NCI-H441; assay type: cell-based; settings: Homo sapiens, NCI-H441, 72 h, read-out: Cellular activity IC50, NCI‐H441 (G12 V)
Method in brief: as §2

HCT15 (G13D) = assay: CellTiter-Glo cell viability assay, HCT15; assay type: cell-based; settings: Homo sapiens, HCT-15, 72 h, read-out: Cellular activity IC50, HCT15 (G13D)
Method in brief: as §2

H358 (G12 C) = assay: CellTiter-Glo cell viability assay, H358; assay type: cell-based; settings: Homo sapiens, NCI-H358, 72 h, read-out: Cellular activity IC50, H358 (G12 C)
Method in brief: as §2

A549 (G12S) = assay: CellTiter-Glo cell viability assay, A549; assay type: cell-based; settings: Homo sapiens, A549, 72 h, read-out: Cellular activity IC50, A549 (G12S)
Method in brief: as §2

[2] = cited from earlier work

K‐Ras wild type protein, sequence (P01116 1-188 isoform P01116-2): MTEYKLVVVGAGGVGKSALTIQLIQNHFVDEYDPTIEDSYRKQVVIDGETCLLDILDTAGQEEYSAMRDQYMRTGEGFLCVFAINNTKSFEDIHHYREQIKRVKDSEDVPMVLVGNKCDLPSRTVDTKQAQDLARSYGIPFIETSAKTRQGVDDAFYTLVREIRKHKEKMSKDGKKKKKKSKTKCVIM
K‐Ras(G12D), sequence (P01116 1-188 isoform P01116-2 G12D): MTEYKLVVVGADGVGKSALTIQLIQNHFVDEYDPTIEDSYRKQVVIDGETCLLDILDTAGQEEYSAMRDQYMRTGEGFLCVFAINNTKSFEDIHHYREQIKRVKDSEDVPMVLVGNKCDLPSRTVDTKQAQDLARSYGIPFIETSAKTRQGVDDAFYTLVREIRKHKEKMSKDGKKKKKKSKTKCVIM

For `O=[N+]([O-])c1ccc(NN=C(c2ccc(O)cc2)c2ccc(O)cc2)c([N+](=O)[O-])c1` [7 a, 4,4′‐((2‐(2,4‐Dinitrophenyl)hydrazinylidene)methylene)diphenol], the IC50 (K‐Ras(G12D)) was 236 ± 46 µM, the IC50 (K‐Ras wild type protein) was 306 ± 49 µM and the “WT %CRTL (3 mM)” value [1] was 26%. It also gave an IC50 (SNU‐1 (G12D)) of 16.7 ± 1.2 µM, an IC50 (NCI‐H441 (G12 V)) of 22.8 ± 4.2 µM and an IC50 (HCT15 (G13D)) of 18.9 ± 0.6 µM. The IC50 (H358 (G12 C)) was 20.9 ± 0.8 µM, the IC50 (A549 (G12S)) was 16.1 ± 1.5 µM and the tolerability [2] was “well tolerated”.
